Laboratory results published in ChEMBL document CHEMBL1811884, “Bioactive neo-clerodane diterpenoids from the whole plants of Ajuga ciliata Bunge” (J Nat Prod, 2011).
Calls of active or inactive are those of the source. The calls are words filed in the database; no cut-off is given here.

Tests used:
[1] = tested on: SH-SY5Y; assay: Neuroprotective activity against MPP+-induced neuronal cell death in human SH-SY5Y cells assessed as cell viability at 3 uM pretreated for 2 hrs before MPP+ administration measured after 4 hrs by MTT assay; format: functional
In short: (§1)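 SH-SY5Y cells grown at 37 °C in DMEM with 10% heat-inactivated FBS and penicillin/streptomycin, detached with 1 mM EGTA in PBS for 15 min, seeded at 1 × 10^4 cells/well and incubated 24 h. Cells were pretreated 2 h with compound at 3, 10 or 30 μM, then exposed to MPP+ medium. MTT was added to 0.5 mg/mL final, incubated 4 h, and formazan read at 550 nm. Guanosine served as positive control. Triplicates, mean ± SEM, ANOVA with Student–Newman–Keuls test.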

[2] = tested on: SH-SY5Y; assay: Neuroprotective activity against MPP+-induced neuronal cell death in human SH-SY5Y cells assessed as cell viability at 10 uM pretreated for 2 hrs before MPP+ administration measured after 4 hrs by MTT assay; format: functional; in short: as §1
[3] = tested on: SH-SY5Y; assay: Neuroprotective activity against MPP+-induced neuronal cell death in human SH-SY5Y cells assessed as cell viability at 30 uM pretreated for 2 hrs before MPP+ administration measured after 4 hrs by MTT assay; format: functional; in short: as §1
[4] = tested on: SH-SY5Y; assay: Cytotoxicity in human SH-SY5Y cells at 3 to 30 uM by MTT assay; format: cell-based
In short: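 SH-SY5Y human dopaminergic neuroblastoma cells grown at 37 °C, 5% CO2, in DMEM with 10% inactivated FBS and penicillin/streptomycin. Cells detached with 1 mM EGTA in PBS for 15 min, seeded at 1 × 10^4 cells/well, and incubated 24 h. Compounds given at 3, 10 and 30 μM. MTT added to 0.5 mg/mL final for 4 h at 37 °C; formazan read at 550 nm. Run in triplicate.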

CC[C@H](C)C(=O)O[C@@H](C[C@@]1(C)[C@H](C)C[C@H](OC(C)=O)[C@]2(COC(C)=O)[C@@H]1[C@H](OC(C)=O)CC[C@]2(O)CCl)C1=CC(=O)OC1 [AJUGACILIATIN B]
Activity [1]: 67.4% | Activity [2]: 80.4% | Activity [3]: 88.2%

CC(=O)OC[C@@]12[C@@H](OC(C)=O)C[C@@H](C)[C@](C)(C[C@H](O)C3=CC(=O)OC3)[C@H]1[C@H](OC(C)=O)CC[C@]21CO1
Activity [1]: inactive | Activity [2]: inactive | Activity [3]: inactive

C/C=C(\C)C(=O)O[C@@H](C[C@@]1(C)[C@H](C)C[C@H](OC(C)=O)[C@]2(COC(C)=O)[C@@H]1[C@H](OC(C)=O)CC[C@]21CO1)C1=CC(=O)OC1 [AJUGANIPPONIN A]
Activity [4]: Non-toxic | Activity [1]: 65.4% | Activity [2]: 69.2% | Activity [3]: 76.6%

CC(=O)OC[C@]12[C@@H](OC(C)=O)C[C@@H](C)[C@]3(C)C[C@H](C4=CC(=O)OC4)O[C@H](CC[C@]14CO4)[C@H]32 [AJUGACILIATIN H]
Activity [1]: 65.2% | Activity [2]: 74.2% | Activity [3]: 78.2%

Nc1nc2c(ncn2[C@@H]2O[C@H](CO)[C@@H](O)[C@H]2O)c(=O)[nH]1 [GUANOSINE]
Activity [1]: 70% | Activity [2]: 79.7% | Activity [3]: 90.1%

C/C=C(\C)C(=O)O[C@@H]1CC[C@]2(CO2)[C@]2(COC(C)=O)[C@@H](OC(C)=O)C[C@@H](C)[C@](C)(C[C@H](OC(C)=O)C3=CC(=O)OC3)[C@@H]12
Activity [1]: inactive | Activity [2]: inactive | Activity [3]: inactive

C/C=C(\C)C(=O)O[C@@H](C[C@@]1(C)[C@H](C)C[C@H](OC(C)=O)[C@]2(COC(C)=O)[C@@H]1CCC[C@]21CO1)C1=CC(=O)OC1
Activity [1]: inactive | Activity [2]: inactive | Activity [3]: inactive

C/C=C(\C)C(=O)O[C@@H](C[C@@]1(C)[C@H](C)C[C@H](OC(C)=O)[C@]2(COC(C)=O)[C@@H]1[C@H](OC(=O)[C@@H](C)CC)CC[C@]21CO1)C1=CC(=O)OC1 [AJUGAMARIN H1]
Activity [1]: 67.3% | Activity [2]: 70.4% | Activity [3]: 87.5%

CC[C@H](C)C(=O)O[C@@H]1CC[C@](O)(CCl)[C@]2(COC(C)=O)[C@@H](OC(C)=O)C[C@@H](C)[C@](C)(C[C@H](OC(C)=O)C3=CC(=O)OC3)[C@@H]12
Activity [1]: inactive | Activity [2]: inactive | Activity [3]: inactive

C/C=C(\C)C(=O)O[C@@H]1CC[C@]2(CO2)[C@]2(COC(C)=O)[C@@H](OC(C)=O)C[C@@H](C)[C@](C)(C[C@H](O)C3=CC(=O)OC3)[C@@H]12 [AJUGAMARIN A1]
Activity [1]: 65.3% | Activity [2]: 73.4% | Activity [3]: 81.9%

CC(=O)OC[C@@]12[C@@H](OC(C)=O)C[C@@H](C)[C@](C)(C[C@H](OC(C)=O)C3=CC(=O)OC3)[C@H]1[C@H](OC(C)=O)CC[C@]21CO1
Activity [1]: inactive | Activity [2]: inactive | Activity [3]: inactive

C/C=C(\C)C(=O)OC[C@@]12[C@@H](OC(C)=O)C[C@@H](C)[C@](C)(CCC3=CC(=O)OC3)[C@H]1CCC[C@]21CO1
Activity [1]: inactive | Activity [2]: inactive | Activity [3]: inactive

C/C=C(\C)C(=O)O[C@@H]1CC[C@](O)(CCl)[C@]2(COC(C)=O)[C@@H](OC(C)=O)C[C@@H](C)[C@](C)(C[C@H](O)C3=CC(=O)OC3)[C@@H]12 [AJUGAMARIN A1 CHLOROHYDRIN]
Activity [1]: 67.1% | Activity [2]: 69.2% | Activity [3]: 73.8%

C/C=C(\C)C(=O)O[C@@H]1CC[C@](O)(CCl)[C@]2(COC(C)=O)[C@@H](OC(C)=O)C[C@@H](C)[C@](C)(C[C@H](OC(=O)[C@@H](C)CC)C3=CC(=O)OC3)[C@@H]12
Activity [1]: inactive | Activity [2]: inactive | Activity [3]: inactive

C/C=C(\C)C(=O)O[C@@H]1CC[C@](O)(CCl)[C@]2(COC(C)=O)[C@@H](OC(C)=O)C[C@@H](C)[C@](C)(C[C@H](OC(C)=O)C3=CC(=O)OC3)[C@@H]12 [AJUGAMARIN A2 CHLOROHYDRIN]
Activity [1]: 71% | Activity [2]: 79.7% | Activity [3]: 83.7%

CC[C@H](C)C(=O)O[C@@H](C[C@@]1(C)[C@H](C)C[C@H](OC(C)=O)[C@]2(COC(C)=O)[C@@H]1[C@H](OC(=O)[C@@H](C)CC)CC[C@]2(O)CCl)C1=CC(=O)OC1
Activity [1]: inactive | Activity [2]: inactive | Activity [3]: inactive

C/C=C(\C)C(=O)O[C@@H](C[C@@]1(C)[C@H](C)C[C@H](OC(C)=O)[C@]2(COC(C)=O)[C@@H]1[C@H](OC(=O)/C(C)=C/C)CC[C@]2(O)CCl)C1=CC(=O)OC1
Activity [1]: inactive | Activity [2]: inactive | Activity [3]: inactive

C/C=C(\C)C(=O)[C@@H]1CC[C@]2(CO2)[C@]2(COC(C)=O)[C@@H](OC(C)=O)C[C@@H](C)[C@](C)(C[C@H](OC(=O)[C@@H](C)CC)C3=CC(=O)OC3)[C@@H]12
Activity [1]: inactive | Activity [2]: inactive | Activity [3]: inactive

CC[C@H](C)C(=O)O[C@@H]1CC[C@]2(CO2)[C@]2(COC(C)=O)[C@@H](OC(C)=O)C[C@@H](C)[C@](C)(C[C@H](O)C3=CC(=O)OC3)[C@@H]12
Activity [1]: inactive | Activity [2]: inactive | Activity [3]: inactive

CC[C@H](C)C(=O)O[C@@H](C[C@@]1(C)[C@H](C)C[C@H](OC(C)=O)[C@]2(COC(C)=O)[C@@H]1[C@H](OC(=O)[C@@H](C)CC)CC[C@]21CO1)C1=CC(=O)OC1 [AJUGATAKASIN B]
Activity [1]: 70.2% | Activity [2]: 76.5% | Activity [3]: 84.3%

C/C=C(\C)C(=O)O[C@@H](C[C@@]1(C)[C@H](C)C[C@H](OC(C)=O)[C@]2(COC(C)=O)[C@@H]1[C@H](OC(=O)/C(C)=C/C)CC[C@]21CO1)C1=CC(=O)OC1 [AJUGATAKASIN A]
Activity [1]: 66.3% | Activity [2]: 71.5% | Activity [3]: 78.2%

C/C=C(\C)C(=O)OC[C@@]12[C@H](CCC[C@]1(O)COC(C)=O)[C@@](C)(CCC1=CC(=O)OC1)[C@H](C)C[C@@H]2O
Activity [1]: inactive | Activity [2]: inactive | Activity [3]: inactive

CC(=O)OC[C@]12[C@@H](OC(C)=O)C[C@@H](C)[C@]3(C)C[C@H](C4=CC(=O)OC4)O[C@H](CC[C@]1(O)CO)[C@H]32 [AJUGACILIATIN G]
Activity [1]: 69.1% | Activity [2]: 73.6% | Activity [3]: 81.5%

CC(=O)OC[C@@]12[C@@H](OC(C)=O)C[C@@H](C)[C@](C)(C[C@H](O)C3=CC(=O)OC3)[C@H]1CCC[C@]21CO1
Activity [1]: inactive | Activity [2]: inactive | Activity [3]: inactive

C/C=C(\C)C(=O)OC[C@@]12[C@@H](OC(C)=O)C[C@@H](C)[C@](C)(CCC3=CC(=O)OC3)[C@H]1CCC[C@]2(O)CCl
Activity [1]: inactive | Activity [2]: inactive | Activity [3]: inactive

C/C=C(\C)C(=O)OC[C@@]12[C@H](CCC[C@]1(O)CO)[C@@](C)(CCC1=CC(=O)OC1)[C@H](C)C[C@@H]2O
Activity [1]: inactive | Activity [2]: inactive | Activity [3]: inactive

CC(=O)OC[C@]12[C@@H](OC(C)=O)C[C@@H](C)[C@]3(C)C[C@H](C4=CC(=O)OC4)O[C@H](CC[C@]1(O)CCl)[C@H]32
Activity [1]: inactive | Activity [2]: inactive | Activity [3]: inactive

C/C=C(\C)C(=O)OC[C@@]1(O)CCC[C@@H]2[C@@](C)(CCC3=CC(=O)OC3)[C@H](C)C[C@H](O)[C@]21CO
Activity [1]: inactive | Activity [2]: inactive | Activity [3]: inactive
